# Compound activity as filed in PubChem BioAssay.
# Sampled rows, rich in hits. Any-hit rate of the full collection: about 2.4%.
# PGC1a acetyl inh – PGC1a acetylation modulation, inhibitor mode | U2OS PGC1a acetylation, AlphaScreen anti-acetyl-lysine; with virally co-expressed GCN5 acetyltransferase | inhibition, % at 15.6 µM | hit rate 0.17% among 350,000;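 active means every replicate shows inhibition of at least 40%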;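 further: 0% = neutral control wells and 100% = positive control wells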
# rRNA inh HTS – selective bacterial rRNA inhibition in E. coli | E. coli WT GFP vs humanized-ribosome RFP mutants, fluorescence, 24 h; stronger effect = lower value; DMSO median 0, no signal -100 | GFP signal change (wild-type ribosome), % (no concentration beside the values) | hit rate 1.6% among 350,000;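 active means significant combined selectivity score with lowered wild-type GFP, culture density cut under 30%, mutant RFP and density less affected; inactive means any of these conditions unmet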
# ERAP1 inh – inhibitors of human ERAP1 aminopeptidase | hit rate 0.15% among 340,000 | inhibition, % at 10.7 µM | recombinant ERAP1, Leu-AMC fluorescence, 60 min | Q9NZ08 | AID 652197;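 active means mean replicate inhibition of at least 30%, or all replicates individually reaching that 30% level; inactive means mean below 30% and not every replicate reaching it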;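 further: 0% = neutral control wells and 100% = L-leucinethiol positive control wells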
# S100A4 inh HTS – inhibitors of human S100A4 binding to myosin IIA peptide. inhibition, % at 10.7 µM. hit rate 0.14% among 360,000. AID 652163. P26447. S100A4/TAMRA-MyoIIA peptide fluorescence polarization;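 active means mean inhibition of at least 70% across replicates, with every replicate also reaching that level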
# Target sequence (P26447 whole entry, looked up): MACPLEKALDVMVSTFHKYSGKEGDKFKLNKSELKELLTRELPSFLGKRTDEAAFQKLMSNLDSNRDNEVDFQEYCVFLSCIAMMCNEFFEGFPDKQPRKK
#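 Material: S100A4 monomer protein / Buffer or medium: 50 mM HEPES pH 7.2, 10 mM CaCl2, 100 mM KCl / Times: 5 min incubation before reading / Benchmarks: neutral control DMSO, positive control TFP / Reagent: labelled myosin peptide probe, 5 nM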
# ARNT-TACC3 inh – ARNT/TACC3 interaction disruption. AID 623870. inhibition, % at 9.99 µM. Q9Y6A5. hit rate 0.66% among 390,000. AlphaScreen His-ARNT PAS-B/GST-TACC3 binding, luminescence; TACC3 fragment carries E629A point mutation;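 active means mean inhibition of replicates at least 50% and at least half of replicates each reaching 50%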;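 further: 0% = complete ARNT plus TACC3 wells and 100% = ARNT alone without TACC3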
# CASP6 VEID inh – blocks human caspase-6 cleavage activity. P55212. purified caspase-6, Z-VEID-R110 cleavage fluorescence. inhibition, % at 12.5 µM. hit rate 0.53% among 350,000;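 active means mean inhibition across replicates at least about 35%, with every replicate also reaching that limit, limit read from the data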;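 further: 0% = median of neutral control wells and 100% = no fluorescence left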
# Target sequence (P55212 24-179 limits assumed): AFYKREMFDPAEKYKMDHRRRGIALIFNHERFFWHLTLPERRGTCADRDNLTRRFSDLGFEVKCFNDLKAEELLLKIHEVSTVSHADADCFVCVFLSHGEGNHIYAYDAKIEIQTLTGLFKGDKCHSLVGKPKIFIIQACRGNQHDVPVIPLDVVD
# Target sequence (P55212 194-293 limits assumed): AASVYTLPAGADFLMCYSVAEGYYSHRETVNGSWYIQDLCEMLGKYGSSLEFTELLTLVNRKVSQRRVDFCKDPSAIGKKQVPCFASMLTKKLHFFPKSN
# Active calls of the source: *; . = no result shown; + = active, no number.
SMILES,PGC1a acetyl inh,rRNA inh HTS,ERAP1 inh,S100A4 inh HTS,ARNT-TACC3 inh,CASP6 VEID inh
NNC(=O)CNC(=O)Nc1n[nH]c(=S)s1,.,8,13,4,.,61*
COc1cccc(S(=O)(=O)N[C@@H]2CC[C@@H](CCn3cc(-c4ccccn4)nn3)O[C@H]2CO)c1,-4,0,-1,14,.,-1
O=C(O)CSc1nnc(-c2ccccc2Br)n1-c1cccc(C(F)(F)F)c1,.,-24*,.,0,-19,-2
CCN(C(=O)c1cnc(OC)cc1C(F)(F)F)c1ccc(Cl)cc1,-29,.,1,-1,-1,-1
COc1ccc(-c2cnc3c(c2)C(=O)N([C@H](C)CO)C[C@H](C)[C@H](CN(C)S(=O)(=O)c2cccc(F)c2)O3)cc1,0,1,1,9,-4,-3
Cc1ccc(S(=O)(=O)N(C)C[C@H]2OCCCC[C@@H](C)Oc3ccc(NC(=O)Nc4ccc5c(c4)OCO5)cc3C(=O)N([C@H](C)CO)C[C@@H]2C)cc1,-2,0,0,2,9,-1
S=c1[nH]nc(-c2ccco2)n1/N=C/C(Cl)=C/c1ccccc1,-65,-36*,.,-8,1,4
O=C(Nc1ccc(S(=O)(=O)Nc2cnc3ccccc3n2)cc1)c1ccc(Cl)cc1Cl,1,12,.,0,.,-1
Cc1cc(Cn2nc(C(=O)NCC3CC3)cc2-c2ccccc2)on1,-4,-27*,-8,0,1,2
O=C(Cc1ccccc1)Nc1ccccc1N1CCN(c2ccccc2)CC1,5,-23*,9,0,4,5
COc1ccc2cc(C(c3nnnn3C3CCCC3)N3CCc4ccccc4C3)c(=O)[nH]c2c1 (stereo unspecified),0,2,5,4,6,47*
O=C(NCC(c1ccco1)N1CCc2ccccc2C1)c1ccc(Cl)cc1 (stereo unspecified),.,12,3,7,1,63*
CCOC(=O)c1sc(=S)n(C)c1NC(=O)c1ccccc1,.,.,.,.,-5,.
Cc1nc2nc(-c3ccc(F)cc3)cn2nc1C,.,6,2,-12,.,1
C[C@@H]1CN([C@H](C)CO)C(=O)c2cc(NC(=O)CCC(F)(F)F)ccc2O[C@H]1CN(C)S(=O)(=O)c1ccccc1,6,0,0,-4,-7,3
O=C(Nc1ccc(N2CCOCC2)cc1)c1cccc(S(=O)(=O)N2CCCCC2)c1,-6,.,.,.,-7,.
COCCN(C(=O)c1cc(-c2ccco2)nc2ccccc12)c1c(N)n(Cc2ccccc2)c(=O)[nH]c1=O,15,3,2,-12,19,60*
CN1CCN(C(=O)C[C@H]2CC[C@@H]3[C@H](COC[C@H](O)CN3C(=O)Nc3cc(Cl)cc(Cl)c3)O2)CC1,4,-30,-1,-6,-5,-1
C[C@H]1CN([C@@H](C)CO)C(=O)Cc2cc(N(C)C)ccc2O[C@@H]1CN(C)Cc1ccc(C(F)(F)F)cc1,-3,-2,.,.,.,.
Cc1noc(C)c1NC(=O)N(C)C[C@@H]1Oc2ccc(NC(=O)CCCCCC(=O)Nc3ccccc3N)cc2C(=O)N([C@@H](C)CO)C[C@H]1C,2,1,0,2,.,3
COc1ccc(-c2cn3cc(C)ccc3n2)cc1F,-17,-31*,0,5,3,-2
Cc1ccc(S(=O)(=O)CCC(=O)Nc2cccc(C)c2)cc1,-1,.,.,.,-1,.
Cc1ccc(C)c(-n2c3nc(=O)[nH]c(=O)c-3cc3cc([N+](=O)[O-])ccc32)c1,15,9,10,4,7,50*
COc1ccc(NC(=O)N(C)C[C@H]2Oc3ccc(NC(=O)Cc4ccccc4)cc3CC(=O)N([C@@H](C)CO)C[C@@H]2C)cc1,3,1,3,-12,.,0
CN(C)c1ccc2c(c1)[C@@H]1C[C@@H](CC(=O)NCc3cc(F)ccc3F)O[C@H](CO)[C@@H]1O2,-4,-1,-1,-6,+,-1
CCCNC(=O)c1ccc2nc(-c3ccccc3)c(-c3ccccc3)nc2c1,-7,.,2,10,.,2
CCc1noc(C)c1C(=O)N(CCOC)c1c(N)n(CC(C)C)c(=O)[nH]c1=O,-3,9,95*,0,1,-2
CN1CCN(CC(=O)Nc2nc3ccccc3s2)CC1,-8,11,-2,0,0,3
